# Screening data deposited in PubChem BioAssay by Sanford-Burnham Center for Chemical Genomics.
# STEP block: inhibitors of human striatal-enriched phosphatase STEP. actives 0.25% (n = 360,000). recombinant STEP, OMFP fluorogenic substrate, fluorescence. inhibition, % at 20 µM. AID 588621;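 active = inhibition at 20 µM, scaled per plate between control wells, above about 37%, limit read from the data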;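 also: 0% = DMSO with enzyme and substrate and 100% = substrate only without enzyme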
# Target sequence (P54829 whole entry, looked up): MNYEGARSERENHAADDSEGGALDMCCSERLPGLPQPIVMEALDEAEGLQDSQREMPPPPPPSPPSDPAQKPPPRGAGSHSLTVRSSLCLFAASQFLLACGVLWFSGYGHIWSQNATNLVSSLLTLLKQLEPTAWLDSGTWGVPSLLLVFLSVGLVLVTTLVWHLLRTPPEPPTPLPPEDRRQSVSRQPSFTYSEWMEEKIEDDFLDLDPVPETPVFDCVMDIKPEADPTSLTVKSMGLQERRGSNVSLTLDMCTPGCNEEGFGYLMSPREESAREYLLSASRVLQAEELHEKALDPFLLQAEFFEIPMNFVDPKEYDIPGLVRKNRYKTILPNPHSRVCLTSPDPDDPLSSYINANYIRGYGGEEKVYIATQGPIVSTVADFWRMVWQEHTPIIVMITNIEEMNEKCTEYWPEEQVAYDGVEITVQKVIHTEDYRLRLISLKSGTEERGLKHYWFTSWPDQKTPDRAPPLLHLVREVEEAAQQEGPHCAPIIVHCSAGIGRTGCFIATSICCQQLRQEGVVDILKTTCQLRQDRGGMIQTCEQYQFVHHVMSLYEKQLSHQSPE
#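 material = STEP tyrosine phosphatase | reagent = fluorogenic phosphatase substrate OMFP at 25 µM final | doses = single compound dose of 20 µM, 1% DMSO final | schedule = 20 min reaction, room temperature, in the dark | measured by = fluorescence, 480/540 nm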
# DNMT1 inh: inhibitors of human DNMT1; DNMT1 molecular beacon, Hinp1I cleavage, fluorescence; inhibition (reported as % activation of signal), % at 10 µM; actives 0.83% (n = 360,000); AID 588458; in the data active = inhibition above about 50%
# LMPTP block: LMPTP (human) inhibition; inhibition, % at 20 µM; P24666; recombinant LMPTP-A, OMFP fluorogenic substrate, fluorescence intensity; AID 651560; actives 0.22% (n = 360,000);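 active = compounds that cut the enzyme signal by at least half of the control window in the single-dose screen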;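 also: plate controls were DMSO wells with enzyme plus substrate for no effect and substrate without enzyme for full effect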
#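 Test system: LMPTP-A phosphatase enzyme. Amount: LMPTP-A at 0.625 nM final in the reaction. Reagent: OMFP substrate, 400 µM final. Times: 50 min at room temperature. Signal: endpoint fluorescence intensity from OMFP dephosphorylation. Read-out basis: % inhibition. Benchmarks: no-enzyme and uninhibited controls.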
# SUMO1-SIM PPI: alters human SUMO1 binding to SIM partners; P63165; SUMO1 binding to a labelled peptide, TR-FRET, 1 h; inhibition, % at 20 µM; actives 0.33% (n = 360,000); AID 602429; in the data active = inhibition above about 37%
# Scp1 inh: Scp-1 (human) phosphatase inhibition. Q9GZU7. Recombinant Scp1, phosphopeptide, malachite green phosphate absorbance. inhibition, % at 20 µM. actives 0.88% (n = 340,000);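 active = inhibition above about 50% at 20 µM, limit read from the data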;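 also: plate controls were DMSO wells with enzyme for no effect and wells lacking enzyme for full effect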
#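 Material – SCP-1 phosphatase catalytic domain, residues 76-261 · Buffer or medium – Acidic Tris acetate buffer with magnesium and detergent · Also added – Phospho 17-mer peptide substrate · Compound – single 20 µM dose, 1% DMSO · Times – 45 min room-temperature reaction, 5 min colour, 30 min stabiliser · Technique – Phosphate-binding colour reagent, absorbance read at 630 nm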
# Scp1 confirm: Scp-1 (human) inhibition, single-dose confirmed. actives 61% (n = 2,500). shares compounds with Scp1 inh. inhibition, % at 20 µM. recombinant SCP-1 catalytic domain, phosphate release, malachite green absorbance. AID 540281;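 also: plate controls were DMSO with enzyme for no effect and buffer wells lacking enzyme for full effect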
# Scp-1 MG ctr: interferes with malachite green readout, flagging false Scp-1 hits | Colorimetric interference counterscreen, malachite green absorbance 630 nm | shares compounds with Scp1 inh | AID 540313 | apparent inhibition (interference), % at 20 µM | 2,500 tested, under 10 active;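 also: compounds added after enzyme reaction finished so only phosphate colour detection is probed; plate controls were DMSO wells with completed Scp-1 reaction for no effect and substrate wells lacking enzyme for full effect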
# Scp1 DSF: validation of human Scp-1 inhibitors by thermal shift binding; shares compounds with Scp1 inh; Recombinant SCP1, Sypro Orange thermal shift Tm; thermal shift relative to vanadate control, % at 40 µM; actives 25% (n = 1,500); AID 540329;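 active = substances whose mean melting-temperature shift, as a percentage of the reference inhibitor's shift, reaches about 5.3%, limit read from the data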;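 also: 0% = Tm of DMSO wells and 100% = Tm with sodium orthovanadate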
# * hit, by the source's call; · = not tested or not shown. Shown are actives, neighbours in structure and some others; about 1.7% of the full set was active somewhere.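 The calls were made as follows, unless noted: active = inhibition of at least 30% at 20 µM; inactive = the rest.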
SMILES,STEP block,DNMT1 inh,LMPTP block,SUMO1-SIM PPI,Scp1 inh,Scp1 confirm,Scp-1 MG ctr,others
O=c1c(O)c(-c2ccc(O)cc2)oc2cc(O)cc(O)c12,-7,3,1,-23,53*,54*,-4,Scp1 DSF=9.2*
CCN1CCN(Cc2ccc(NC(=O)c3ccc(C)c(NC(=O)c4ccno4)c3)cc2C(F)(F)F)CC1,0,-3,-3,5,0,·,·,
COc1cc(C=c2c3ccccc3n3c2cc(-c2ccccc2)[n+]3C)cc(OC)c1OC,4,18,8,-17,10,·,·,
CCSc1nnc(NC(=O)C2CC=CCC2C(=O)O)s1 (stereo not drawn),12,27,0,5,87*,53*,-8,Scp1 DSF=-5
N=c1nc2n(cc1F)C1OC(CO)C(O)C1O2 (stereo not drawn),-2,-1,1,2,72*,-1,-7,
CCc1ccc(NC(=O)CS(=O)CC(=O)Nc2ccc(F)cc2F)cc1 (stereo not drawn),10,12,6,-3,94*,89*,-4,Scp1 DSF=-21
Cc1c(F)cccc1NC(=O)CCCCCC1NC(=O)NC1C (stereo not drawn),-5,0,-1,1,-1,0,-7,
CN(C)c1ccc(/C=C2\C(=N)N3N=C(CC(=O)N4CCCC4)SC3=NC2=O)cc1Br,-1,5,0,-2,58*,-1,-9,
O=C(CSc1nc(-c2ccc(F)cc2)nc2ccc(F)cc12)Nc1cccc(C(=O)O)c1,24,-1,45,-5,72*,75*,-11,Scp1 DSF=2
Cc1ccc(C(c2ccc(C)c(C)c2)C(O)C2OC(=O)C(O)C2O)cc1C (stereo not drawn),0,12,3,4,53*,23,-5,
COc1cc(/C=C2\SC(=S)N(CCC(=O)Nc3ccc(O)cc3)C2=O)cc(OC)c1OC,-1,-17,-1,3,-12,·,·,
O=C(CCSCc1cccc(F)c1)NCCc1ccccc1,-1,-1,-1,0,-9,·,·,
CCOc1cc(C(=O)OCC(=O)c2c[nH]c3ccccc23)ccc1OCC(=O)N1CCOCC1,1,-8,0,4,-9,·,·,
COc1cccc(C(=O)N2CCN(Cc3ccccn3)CC2)c1,1,3,-2,1,5,·,·,
Cc1nn(CCc2nn[nH]n2)c2nc(-c3ccccc3)cc(C(F)(F)F)c12,-3,2,0,4,64*,71*,-4,Scp1 DSF=-11
CC(C)NC(=O)Cn1cc(C(=O)C(=O)N2CCOCC2)c2ccccc21,0,2,0,-3,-5,·,·,
N/C(=N\OC(=O)c1cccc(F)c1)c1cccc([N+](=O)[O-])c1,10,3,-1,-10,-5,·,·,
CCOc1ccc(CCNC(=O)C2CC=CCC2C(=O)OC(C)C)cc1OCC (stereo not drawn),3,-1,-1,2,-4,·,·,
O=C(O)c1cccc(NC(=O)c2cn(-c3ccccc3)nc2-c2cc3ccccc3o2)c1,7,-6,56*,14,58*,80*,-13,Scp1 DSF=4
O=C(Nc1ccc(-c2nc3ccc(NC(=O)c4cccs4)cc3[nH]2)cc1)c1cccs1,42*,14,7,82*,11,·,·,
O=C1NC(=Nc2ccccc2)S/C1=C\c1cccnc1,6,1,4,-17,67*,10,-4,
CSCCC(NS(=O)(=O)c1ccc2c(c1)oc(=O)n2C)C(=O)NC1CCC(C)CC1 (stereo not drawn),0,-2,-1,8,-22,4,-6,
Cc1ccc(S(=O)(=O)N2CCOCC2)cc1C(=O)Nc1ccncc1,1,-4,-1,-3,-4,·,·,
CC1CCCC(C)N1C(=O)COC(=O)/C=C/c1ccc(Br)o1 (stereo not drawn),6,25,5,10,92*,58*,-13,Scp1 DSF=-6
COc1ccc(N2CC(C(=O)Nc3nc4ccc(F)cc4s3)CC2=O)c(OC)c1 (stereo not drawn),1,-5,0,3,-5,7,-7,
